Cneo AK release: Cryptococcus neoformans cell lysis inducers, primary screen, AK release luminescence, single concentration. hit rate 0.2% among 360,000. AID 651654, 2012. C. neoformans lysis, adenylate kinase release luminescence, 4 h; normalised: neutral wells 0, clomiphene wells 100. lysis activity, % at 15 µM;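 active = mean lysis activity across replicates of at least 80%, whatever share of replicates individually reach that level; inactive = mean lysis activity below 80%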
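Material – Cryptococcus neoformans yeast cells · Quantity – 5 × 10^6 yeast cells/mL · Buffer or medium – YPD medium · Compound – single dose · Timing – 4 h static compound exposure, 37 °C, read 1 h post-reagent · Signal – adenylate kinase release luminescence · Read-out basis – lysis from increased AK signal · Benchmarks – Clomiphene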
AF4-AF9 inh: inhibitors of AF4 peptide binding to AF9, primary screen, biochemical, AlphaScreen, biotin-AF4 peptide, FLAG-AF9, single point; AID 651704, 2012; hit rate 0.47% among 350,000; inhibition, % at 10 µM; Protein AF-9 (Homo sapiens), P42568;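 active = every replicate reaching a set inhibition limit, whatever the replicate mean, cut at about 25% in these data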;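 also: 0% = plate neutral control median and 100% = total signal loss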
rRNA inh HTS: reduced GFP signal of wild-type E. coli, primary screen, bacterial rRNA inhibitor project, GFP/RFP fluorescence, OD600, single point | E. coli WT GFP vs humanized-ribosome RFP mutants, 24 h; stronger effect = lower value; DMSO median 0, no signal -100 | GFP signal change (wild-type ribosome), % (concentration not given with the values) | hit rate 1.6% among 350,000;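 active = significant combined selectivity score with lowered wild-type GFP, culture density cut under 30%, mutant RFP and density less affected; inactive = any of these conditions unmet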
PfHsp90 yeast 2: growth inhibition of PfHsp90-expressing yeast, primary screen, antimalarial PfHsp90 inhibitor project, S. cerevisiae, BacTiter-Glo luminescence, single point, set 2 | BacTiter-Glo ATP, 48 h; yeast lacking PDR1 and PDR3 efflux regulators | inhibition, % at 9.4 µM | hit rate 0.32% among 310,000 | AID 504621, 2011;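 active = every replicate shows inhibition above about 80%, whatever the replicate mean, limit read from the data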;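 also: 0% = DMSO neutral controls and 100% = 20 µM radicicol positive controls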
S100A4 inh HTS: inhibitors of S100A4-myosin IIA peptide binding, primary screen, biochemical, fluorescence polarization, TAMRA-MyoIIA peptide. Protein S100-A4 (Homo sapiens), P26447. inhibition, % at 10.7 µM. hit rate 0.14% among 360,000;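 active = mean inhibition of at least 70% across replicates, with every replicate also reaching that level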
Target sequence (P26447 whole entry, looked up): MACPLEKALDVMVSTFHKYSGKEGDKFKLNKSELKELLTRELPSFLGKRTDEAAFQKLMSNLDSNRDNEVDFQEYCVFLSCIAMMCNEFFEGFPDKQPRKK
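Compound dosing: one dose per compound; test system: human S100A4 monomer with TAMRA-labelled myosin IIA peptide; probe or stimulus: TAMRA-labelled myosin IIA heavy-chain peptide probe, 5 nM; medium: HEPES buffer with Ca2+, pH 7.2; schedule: 5 min incubation before reading; benchmarks: neutral control DMSO, positive control TFP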
DENV2 CPE rescue: inhibitors of DENV2 cytopathic effect, primary screen, cell-based, plate reader, single concentration; DENV2-infected cells, cytopathic effect rescue; AID 651640, 2012; CPE inhibition, % at 9.99 µM; hit rate 1.7% among 350,000; in the data active = CPE inhibition above about 20%, passing the limit was not always enough; tested in BHK-21 cells;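 also: 0% = median of neutral control wells and 100% = median of positive control wells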
An asterisk follows results filed as active. An excerpt weighted towards active compounds, which were near 3.2% of everything screened.

How did O=C(CNCc1ccc(Cl)cc1)Nc1ccc(C(=O)N2CCCCC2)cc1 do in these assays?
Cneo AK release: 0.6; AF4-AF9 inh: 0.9; rRNA inh HTS: -20.5; PfHsp90 yeast 2: -23.9; S100A4 inh HTS: 3.2; DENV2 CPE rescue: -0.6

How did CCCN(C)C[C@@H]1Oc2cc(C#Cc3cccc(F)c3)ccc2S(=O)(=O)N([C@H](C)CO)C[C@@H]1C do in these assays?
Cneo AK release: -3.9; AF4-AF9 inh: 4.3; rRNA inh HTS: 1.6; S100A4 inh HTS: 4.8; DENV2 CPE rescue: -8.6

Results for Cc1noc(C)c1S(=O)(=O)Nc1ccc2c(c1)C(=O)N([C@H](C)CO)C[C@@H](C)[C@@H](CN(C)CC1CC1)O2 ?
Cneo AK release: 27.1; AF4-AF9 inh: -0.5; rRNA inh HTS: 1.9; S100A4 inh HTS: -0.8; DENV2 CPE rescue: 6.2

Results for Cn1c(=O)n(Cc2ccccc2)c2ccccc21 ?
Cneo AK release: 5.9; AF4-AF9 inh: -0.2; rRNA inh HTS: -0.1; PfHsp90 yeast 2: 0.0; S100A4 inh HTS: -2.5; DENV2 CPE rescue: 7.2

What do the screens show for `Cc1ccc(CNC(=O)Cn2cnc(C(=O)Nc3ccc(C)c(C)c3)n2)o1`?
Cneo AK release: -3.1; AF4-AF9 inh: -0.3; rRNA inh HTS: -1.9; PfHsp90 yeast 2: 11.8; S100A4 inh HTS: 76.0*; DENV2 CPE rescue: -1.6

What do the screens show for `CC1=CCC[C@@H]2[C@@](C)(CC/C(C)=C/C(=O)O)[C@H](C)CC[C@@]12C`?
Cneo AK release: -4.3; AF4-AF9 inh: 1.2; rRNA inh HTS: -1.9; PfHsp90 yeast 2: -1.6; S100A4 inh HTS: -0.2; DENV2 CPE rescue: 24.9*

What do the screens show for `CO[C@@H]1CN(C)C(=O)c2ccc(NS(=O)(=O)c3cccc(F)c3)cc2OC[C@@H](C)NC[C@@H]1C`?
AF4-AF9 inh: -5.5; rRNA inh HTS: 1.0; S100A4 inh HTS: 0.7; DENV2 CPE rescue: 71.2*

How did COc1ccc(NC(=O)N(C)C[C@@H]2Oc3c(NC(=O)Nc4ccc5c(c4)OCO5)cccc3C(=O)N([C@@H](C)CO)C[C@H]2C)cc1 do in these assays?
Cneo AK release: 0.7; AF4-AF9 inh: 1.6; rRNA inh HTS: -1.0; S100A4 inh HTS: 5.4; DENV2 CPE rescue: 2.8

How did CCCN(C)C[C@H]1OCCCC[C@H](C)Oc2ccc(NS(=O)(=O)c3c(C)noc3C)cc2C(=O)N([C@@H](C)CO)C[C@H]1C do in these assays?
Cneo AK release: 0.0; AF4-AF9 inh: -3.8; rRNA inh HTS: -1.3; S100A4 inh HTS: 2.5; DENV2 CPE rescue: 32.1*

What do the screens show for `O=S(=O)(Nc1ccc(N2CCOCC2)cc1)c1ccc(F)cc1`?
AF4-AF9 inh: 0.4; rRNA inh HTS: 4.3; PfHsp90 yeast 2: 7.7; S100A4 inh HTS: 1.6; DENV2 CPE rescue: 6.6

What do the screens show for `N/C(=N\OC(=O)c1ccc2ccccc2c1)c1ccccc1Cl`?
Cneo AK release: -5.7; AF4-AF9 inh: -4.3; rRNA inh HTS: 3.1; PfHsp90 yeast 2: 99.9*; S100A4 inh HTS: -2.7; DENV2 CPE rescue: 5.9

Results for COc1ccc(/C=C2\SC(=S)N(CCCC(=O)N3CCOCC3)C2=O)cc1 ?
Cneo AK release: 0.5; AF4-AF9 inh: 12.5; rRNA inh HTS: -11.6; PfHsp90 yeast 2: -6.0; S100A4 inh HTS: 6.0; DENV2 CPE rescue: 3.9

What do the screens show for `CCC1CCCCN1S(=O)(=O)c1ccc(NC(=O)c2nc(S(C)(=O)=O)ncc2Cl)cc1` (stereo not drawn)?
Cneo AK release: -1.3; AF4-AF9 inh: 1.8; rRNA inh HTS: -28.8*; PfHsp90 yeast 2: 3.4; S100A4 inh HTS: 0.7; DENV2 CPE rescue: 3.4

Results for O=C(Cc1ccccn1)NCC[C@H]1CC[C@H](NC(=O)Nc2ccc(F)cc2)[C@H](CO)O1 ?
Cneo AK release: 5.6; AF4-AF9 inh: 0.7; rRNA inh HTS: 2.7; S100A4 inh HTS: -19.9; DENV2 CPE rescue: -3.2

Results for C[C@H](CO)N1C[C@H](C)[C@H](CN(C)C(=O)c2cccc(F)c2)Oc2cc(C#CC3CCCC3)ccc2S1(=O)=O ?
rRNA inh HTS: 4.6

Results for COc1ccc2c(c1)CC/C(=C/c1ccncc1)C2=O ?
Cneo AK release: -0.9

High-throughput results deposited in PubChem BioAssay by Broad Institute.
